Measurements reported in ChEMBL document CHEMBL1140952 (J Med Chem, 2009).
Converted amounts (≈) assume the structure as drawn. Each block holds one compound with its values, some of them ahead of it.

Key:
[1] = biological target: T1, Hepatocyte growth factor receptor (Homo sapiens, UniProt P08581); assay: Inhibition of MET
[2] = Antiproliferative activity against Met-dependent human GTL16 cells after 72 hrs by MTS assay; format: functional, cell-based; conditions: GTL 16, 72 h
Cytochrome P450 3A4 = Cytochrome P450 3A4 (Homo sapiens, UniProt P08684); assay: Inhibition of CYP3A4; format: ADME
[3] = biological target: Serine/threonine-protein kinase PLK1 (Homo sapiens, UniProt P53350); assay: Inhibition of plk1/3
[4] = biological target: Mitogen-activated protein kinase 14 (Homo sapiens, UniProt Q16539); assay: Inhibition of p38alpha
[5] = biological target: Serine/threonine-protein kinase pim-1 (Homo sapiens, UniProt P11309); assay: Inhibition of pim1
[6] = biological target: MAP kinase-activated protein kinase 2 (Homo sapiens, UniProt P49137); assay: Inhibition of MK2
[7] = biological target: Inhibitor of NF-kappa-B kinase alpha/beta (Homo sapiens, UniProt O14920+O15111); assay: Inhibition of IKK1/2
[8] = Inhibition of CDK2E
[9] = Inhibition of PKA
[10] = biological target: BDNF/NT-3 growth factors receptor (Homo sapiens, UniProt Q16620); assay: Inhibition of TrkB
[11] = biological target: High affinity nerve growth factor receptor (Homo sapiens, UniProt P04629); assay: Inhibition of TrkA
[12] = biological target: Vascular endothelial growth factor receptor 2 (Homo sapiens, UniProt P35968); assay: Inhibition of VEGFR2
Aurora kinase B = Aurora kinase B (Homo sapiens, UniProt Q96GD4); assay: Inhibition of Aurora B
[13] = biological target: Tyrosine-protein kinase Mer (Homo sapiens, UniProt Q12866); assay: Inhibition of Mer
[14] = biological target: Macrophage-stimulating protein receptor (Homo sapiens, UniProt Q04912); assay: Inhibition of Ron
[15] = biological target: Tyrosine-protein kinase receptor TYRO3 (Homo sapiens, UniProt Q06418); assay: Inhibition of Tyro3
[16] = Aqueous solubility at pH 1.0; format: physicochemical
[17] = biological target: Tyrosine-protein kinase Blk (Homo sapiens, UniProt P51451); assay: Inhibition of Blk by Ambit binding assay
Ephrin type-A receptor 3 = Ephrin type-A receptor 3 (Homo sapiens, UniProt P29320); assay: Inhibition of Epha3 by Ambit binding assay
[18] = biological target: Proto-oncogene tyrosine-protein kinase Src (Homo sapiens, UniProt P12931); assay: Inhibition of Src by Ambit binding assay
NCI-H1993 = assay: Antiproliferative activity against Met-dependent human NCI-H1993 cells after 72 hrs by MTS assay; format: functional, cell-based; conditions: NCI-H1993, 72 h
[19] = Antiproliferative activity against Met-driven human U87 cells after 72 hrs by MTS assay; format: functional, cell-based, U-87MG ATCC; conditions: U-87 MG
NCI-N87 = assay: Antiproliferative activity against Met-independent human NCI-N87 cells after 72 hrs by MTS assay; format: functional, cell-based; conditions: NCI-N87, 72 h
[20] = biological target: T1, Hepatocyte growth factor receptor; assay: Inhibition of Met phosphorylation in human GTL16 cells after 30 mins; format: cell-based
Method in brief: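 Human GTL-16 gastric carcinoma cells were incubated with compound for 30 min, then lysed. Phospho-Met protein levels in the lysates were assessed across a range of concentrations.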

Mus musculus [21] = assay: Cmax in BALB/c mouse at 10 mg/kg, po; format: ADME, organism-based; parameters: dose 10 mg/kg, route oral; conditions: in vivo
Method in brief: (§1)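 In-life PK: single iv and oral doses given in 70% PEG400-30% water, orally as a solution formulation. Mouse values are averages of six animals and rat values of three. Dog values are averages of two or three animals per route. Plasma Cmax, Tmax, AUC0-24h, iv t1/2, Cl, Vss and oral bioavailability were derived.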

[22] = Tmax in BALB/c mouse at 10 mg/kg, po; format: ADME, organism-based; parameters: dose 10 mg/kg, route oral; conditions: in vivo; method in brief: as §1
[23] = Half life in BALB/c mouse at 5 mg/kg, iv; format: ADME, organism-based; parameters: dose 5 mg/kg, route intravenous; conditions: in vivo; method in brief: as §1
[24] = Clearance in BALB/c mouse at 5 mg/kg, iv; format: ADME, organism-based; parameters: dose 5 mg/kg, route intravenous; conditions: in vivo; method in brief: as §1
[25] = Volume of distribution at steady state in BALB/c mouse at 5 mg/kg, iv; format: ADME, organism-based; parameters: dose 5 mg/kg, route intravenous; conditions: in vivo, read-out: Vdss; method in brief: as §1
[26] = Oral bioavailability in BALB/c mouse at 10 mg/kg; format: ADME, organism-based; conditions: in vivo; method in brief: as §1
Rattus norvegicus = assay: Cmax in Sprague-Dawley rat at 10 mg/kg, po; format: ADME, organism-based; parameters: dose 10 mg/kg, route oral; conditions: in vivo; method in brief: as §1
[27] = Tmax in Sprague-Dawley rat at 10 mg/kg, po; format: ADME, organism-based; parameters: dose 10 mg/kg, route oral; conditions: in vivo; method in brief: as §1
[28] = Half life in Sprague-Dawley rat at 5 mg/kg, iv; format: ADME, organism-based; parameters: dose 5 mg/kg, route intravenous; conditions: in vivo; method in brief: as §1
[29] = Clearance in Sprague-Dawley rat at 5 mg/kg, iv; format: ADME, organism-based; parameters: dose 5 mg/kg, route intravenous; conditions: in vivo; method in brief: as §1
[30] = Volume of distribution at steady state in Sprague-Dawley rat at 5 mg/kg, iv; format: ADME, organism-based; parameters: dose 5 mg/kg, route intravenous; conditions: in vivo, read-out: Vdss; method in brief: as §1
[31] = Oral bioavailability in Sprague-Dawley rat at 10 mg/kg; format: ADME, organism-based; conditions: in vivo; method in brief: as §1
Canis familiaris = assay: Cmax in Beagle dog at 5 mg/kg, po; format: ADME, organism-based, Canis lupus familiaris; parameters: dose 5 mg/kg, route oral; conditions: in vivo; method in brief: as §1
[32] = Tmax in Beagle dog at 5 mg/kg, po; format: ADME, organism-based, Canis lupus familiaris; parameters: dose 5 mg/kg, route oral; conditions: in vivo; method in brief: as §1
[33] = Half life in Beagle dog at 1 mg/kg, iv; format: ADME, organism-based, Canis lupus familiaris; parameters: dose 1 mg/kg, route intravenous; conditions: in vivo; method in brief: as §1
[34] = Clearance in Beagle dog at 1 mg/kg, iv; format: ADME, organism-based, Canis lupus familiaris; parameters: dose 1 mg/kg, route intravenous; conditions: in vivo; method in brief: as §1
[35] = Volume of distribution at steady state in Beagle dog at 1 mg/kg, iv; format: ADME, organism-based, Canis lupus familiaris; parameters: dose 1 mg/kg, route intravenous; conditions: in vivo, read-out: Vdss; method in brief: as §1
[36] = Oral bioavailability in Beagle dog at 5 mg/kg; format: ADME, organism-based, Canis lupus familiaris; conditions: in vivo; method in brief: as §1
[37] = Protein binding in BALB/c mouse; format: ADME, organism-based; conditions: in vivo, read-out: PB
[38] = Protein binding in Sprague-Dawley rat; format: ADME, organism-based; conditions: in vivo, read-out: PB
[39] = Protein binding in Beagle dog; format: ADME, organism-based, Canis lupus familiaris; conditions: in vivo, read-out: PB
[40] = Antitumor activity in human GTL16 cells xenografted athymic mouse at 6.25 mg/kg, po administered once daily for 14 days; format: functional; conditions: GTL 16, 336 h, read-out: TGI
[41] = Antitumor activity in human GTL16 cells xenografted athymic mouse at 25 mg/kg, po administered once daily for 14 days; format: functional; conditions: GTL 16, 336 h, read-out: TGI
[42] = Antitumor activity in human GTL16 cells xenografted athymic mouse at 50 mg/kg, po administered once daily for 14 days; format: functional; conditions: GTL 16, 336 h, read-out: TGI
[43] = Cmax in human GTL16 cells xenografted athymic mouse at 6.25 mg/kg, po; format: ADME, organism-based; parameters: dose 6.25 mg/kg, route oral; conditions: in vivo
Method in brief: (§2)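 GTL-16 human gastric carcinoma cells were implanted subcutaneously in athymic mice and tumors staged to about 125 mm³. The compound was then given orally once daily for 14 consecutive days. Drug exposure (Cmax, AUC0-24h) was measured at the dose levels. Toxicity was judged by weight loss or morbidity.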

[44] = AUC (0 to 24 hrs) in human GTL16 cells xenografted athymic mouse at 6.25 mg/kg, po; format: ADME, organism-based; parameters: time < 24 hr, dose 6.25 mg/kg, route oral; conditions: in vivo; method in brief: as §2
[45] = Cmax in human GTL16 cells xenografted athymic mouse at 50 mg/kg, po; format: ADME, organism-based; parameters: dose 50 mg/kg, route oral; conditions: in vivo; method in brief: as §2
[46] = AUC (0 to 24 hrs) in human GTL16 cells xenografted athymic mouse at 50 mg/kg, po; format: ADME, organism-based; parameters: time < 24 hr, dose 50 mg/kg, route oral; conditions: in vivo; method in brief: as §2
Mus musculus [47] = assay: Toxicity in human GTL16 cells xenografted athymic mouse assessed as weight loss/morbidity at 6.25 mg/kg, po; format: organism-based; parameters: dose 6.25 mg/kg, route oral; conditions: in vivo; method in brief: as §2
Mus musculus [48] = assay: Toxicity in human GTL16 cells xenografted athymic mouse assessed as weight loss/morbidity at 25 mg/kg, po; format: organism-based; parameters: dose 25 mg/kg, route oral; conditions: in vivo; method in brief: as §2
Mus musculus [49] = assay: Toxicity in human GTL16 cells xenografted athymic mouse assessed as weight loss/morbidity at 50 mg/kg, po; format: organism-based; parameters: dose 50 mg/kg, route oral; conditions: in vivo; method in brief: as §2
[50] = biological target: Platelet-derived growth factor receptor beta (Homo sapiens, UniProt P09619); assay: Inhibition of PDGFRbeta by cellular proliferation assay

T1 sequence (P08581 whole entry): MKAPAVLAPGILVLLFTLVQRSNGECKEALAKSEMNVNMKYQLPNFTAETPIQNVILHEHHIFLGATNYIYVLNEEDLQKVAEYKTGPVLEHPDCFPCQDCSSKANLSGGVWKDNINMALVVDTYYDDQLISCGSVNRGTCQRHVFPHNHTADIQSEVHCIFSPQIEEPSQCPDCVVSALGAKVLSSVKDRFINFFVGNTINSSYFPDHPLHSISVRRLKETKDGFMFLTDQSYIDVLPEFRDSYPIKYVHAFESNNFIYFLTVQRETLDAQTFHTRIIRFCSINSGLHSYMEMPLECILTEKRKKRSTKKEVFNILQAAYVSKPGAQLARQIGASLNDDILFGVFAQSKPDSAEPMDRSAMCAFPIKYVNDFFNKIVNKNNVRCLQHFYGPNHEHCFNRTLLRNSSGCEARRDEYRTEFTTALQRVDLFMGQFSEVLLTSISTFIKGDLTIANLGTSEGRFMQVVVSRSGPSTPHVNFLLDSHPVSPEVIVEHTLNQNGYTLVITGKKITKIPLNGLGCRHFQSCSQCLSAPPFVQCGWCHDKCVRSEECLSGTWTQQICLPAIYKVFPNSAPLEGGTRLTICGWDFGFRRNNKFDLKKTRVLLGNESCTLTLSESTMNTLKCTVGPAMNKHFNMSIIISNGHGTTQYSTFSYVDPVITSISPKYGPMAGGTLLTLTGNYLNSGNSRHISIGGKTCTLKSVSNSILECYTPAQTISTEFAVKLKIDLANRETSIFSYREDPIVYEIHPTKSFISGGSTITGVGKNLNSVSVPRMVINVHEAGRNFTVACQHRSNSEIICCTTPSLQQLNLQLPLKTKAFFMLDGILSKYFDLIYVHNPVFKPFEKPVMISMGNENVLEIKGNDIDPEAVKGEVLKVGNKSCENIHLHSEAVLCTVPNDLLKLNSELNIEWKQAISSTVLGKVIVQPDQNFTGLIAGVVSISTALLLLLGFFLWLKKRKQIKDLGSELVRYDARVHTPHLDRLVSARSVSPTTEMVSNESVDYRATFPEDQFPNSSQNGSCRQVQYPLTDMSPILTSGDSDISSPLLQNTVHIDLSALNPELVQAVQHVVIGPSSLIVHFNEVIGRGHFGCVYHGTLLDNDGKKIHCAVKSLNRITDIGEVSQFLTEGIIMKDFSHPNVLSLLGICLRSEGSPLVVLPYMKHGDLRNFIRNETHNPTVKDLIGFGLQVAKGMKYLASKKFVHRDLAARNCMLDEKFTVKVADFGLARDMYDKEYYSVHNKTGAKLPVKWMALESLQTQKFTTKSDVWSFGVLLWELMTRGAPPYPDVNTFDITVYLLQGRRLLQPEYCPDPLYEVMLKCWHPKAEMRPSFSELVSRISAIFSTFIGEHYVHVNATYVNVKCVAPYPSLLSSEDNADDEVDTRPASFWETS
Sequence of Serine/threonine-protein kinase PLK1 (P53350 whole entry): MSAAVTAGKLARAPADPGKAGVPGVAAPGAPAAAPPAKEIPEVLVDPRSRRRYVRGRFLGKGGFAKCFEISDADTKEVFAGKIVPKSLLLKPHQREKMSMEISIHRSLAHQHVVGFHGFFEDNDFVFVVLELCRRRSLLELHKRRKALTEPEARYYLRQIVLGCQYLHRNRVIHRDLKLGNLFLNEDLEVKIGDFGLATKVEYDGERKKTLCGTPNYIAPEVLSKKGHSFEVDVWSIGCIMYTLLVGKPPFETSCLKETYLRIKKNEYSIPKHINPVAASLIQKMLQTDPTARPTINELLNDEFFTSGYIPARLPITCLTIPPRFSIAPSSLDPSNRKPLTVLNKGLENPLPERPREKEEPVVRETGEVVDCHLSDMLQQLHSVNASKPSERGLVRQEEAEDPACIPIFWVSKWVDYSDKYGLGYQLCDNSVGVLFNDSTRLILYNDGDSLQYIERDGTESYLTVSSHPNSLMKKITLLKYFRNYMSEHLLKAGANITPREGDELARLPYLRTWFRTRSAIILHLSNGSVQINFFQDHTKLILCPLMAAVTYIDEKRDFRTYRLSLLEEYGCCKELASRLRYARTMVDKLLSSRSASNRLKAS
Sequence of Tyrosine-protein kinase Mer (Q12866 whole entry): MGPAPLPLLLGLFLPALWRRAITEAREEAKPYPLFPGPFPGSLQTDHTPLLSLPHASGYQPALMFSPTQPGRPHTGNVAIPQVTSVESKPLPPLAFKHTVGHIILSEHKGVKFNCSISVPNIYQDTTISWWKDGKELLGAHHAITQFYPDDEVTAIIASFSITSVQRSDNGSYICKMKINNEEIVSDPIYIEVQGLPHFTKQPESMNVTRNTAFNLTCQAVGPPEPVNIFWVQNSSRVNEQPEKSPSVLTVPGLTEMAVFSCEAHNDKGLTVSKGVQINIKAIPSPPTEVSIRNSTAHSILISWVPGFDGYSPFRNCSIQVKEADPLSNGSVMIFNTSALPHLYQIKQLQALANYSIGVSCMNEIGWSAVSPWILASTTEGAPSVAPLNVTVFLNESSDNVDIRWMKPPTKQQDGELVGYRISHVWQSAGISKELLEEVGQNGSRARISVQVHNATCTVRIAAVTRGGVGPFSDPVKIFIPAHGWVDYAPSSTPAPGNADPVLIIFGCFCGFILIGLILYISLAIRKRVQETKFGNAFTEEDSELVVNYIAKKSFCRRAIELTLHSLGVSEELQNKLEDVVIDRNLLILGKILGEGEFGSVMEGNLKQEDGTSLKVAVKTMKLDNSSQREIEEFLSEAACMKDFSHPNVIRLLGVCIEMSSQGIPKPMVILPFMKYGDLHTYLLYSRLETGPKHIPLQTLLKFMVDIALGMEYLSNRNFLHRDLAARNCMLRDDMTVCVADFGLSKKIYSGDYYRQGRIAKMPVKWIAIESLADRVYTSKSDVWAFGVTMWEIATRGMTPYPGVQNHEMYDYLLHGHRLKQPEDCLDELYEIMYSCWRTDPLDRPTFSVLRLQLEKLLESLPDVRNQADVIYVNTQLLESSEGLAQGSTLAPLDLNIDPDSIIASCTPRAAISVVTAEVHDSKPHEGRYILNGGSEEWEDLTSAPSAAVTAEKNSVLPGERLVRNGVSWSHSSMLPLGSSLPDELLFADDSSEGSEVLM
Sequence of Aurora kinase B (Q96GD4 whole entry): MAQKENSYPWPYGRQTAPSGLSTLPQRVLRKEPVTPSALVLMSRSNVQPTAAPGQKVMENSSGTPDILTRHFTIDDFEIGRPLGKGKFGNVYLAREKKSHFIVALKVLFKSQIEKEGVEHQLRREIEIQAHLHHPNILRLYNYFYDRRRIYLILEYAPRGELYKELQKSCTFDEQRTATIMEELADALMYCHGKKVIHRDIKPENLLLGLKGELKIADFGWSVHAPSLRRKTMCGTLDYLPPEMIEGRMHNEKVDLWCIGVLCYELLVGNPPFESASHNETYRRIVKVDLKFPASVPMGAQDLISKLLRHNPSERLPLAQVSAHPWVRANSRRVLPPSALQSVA
Sequence of High affinity nerve growth factor receptor (P04629 whole entry): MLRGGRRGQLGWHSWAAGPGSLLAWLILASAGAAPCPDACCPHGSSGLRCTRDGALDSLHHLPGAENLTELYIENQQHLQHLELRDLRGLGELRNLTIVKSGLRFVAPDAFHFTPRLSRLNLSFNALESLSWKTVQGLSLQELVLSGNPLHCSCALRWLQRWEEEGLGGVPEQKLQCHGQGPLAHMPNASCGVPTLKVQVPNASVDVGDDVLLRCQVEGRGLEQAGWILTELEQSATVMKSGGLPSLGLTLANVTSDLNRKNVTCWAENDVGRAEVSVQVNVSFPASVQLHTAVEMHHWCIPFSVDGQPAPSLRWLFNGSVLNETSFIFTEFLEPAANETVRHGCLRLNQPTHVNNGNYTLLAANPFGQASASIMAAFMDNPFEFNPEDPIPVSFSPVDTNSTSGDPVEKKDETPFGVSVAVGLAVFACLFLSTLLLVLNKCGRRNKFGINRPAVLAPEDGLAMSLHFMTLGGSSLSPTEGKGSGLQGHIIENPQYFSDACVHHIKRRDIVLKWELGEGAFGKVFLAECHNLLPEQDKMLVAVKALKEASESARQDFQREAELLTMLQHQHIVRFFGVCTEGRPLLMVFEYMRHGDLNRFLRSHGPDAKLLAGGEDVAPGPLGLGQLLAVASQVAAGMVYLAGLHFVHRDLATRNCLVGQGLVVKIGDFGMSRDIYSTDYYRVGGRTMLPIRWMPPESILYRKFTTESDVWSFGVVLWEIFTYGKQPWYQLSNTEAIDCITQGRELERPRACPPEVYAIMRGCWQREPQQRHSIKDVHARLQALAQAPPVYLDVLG
Sequence of Cytochrome P450 3A4 (P08684 whole entry): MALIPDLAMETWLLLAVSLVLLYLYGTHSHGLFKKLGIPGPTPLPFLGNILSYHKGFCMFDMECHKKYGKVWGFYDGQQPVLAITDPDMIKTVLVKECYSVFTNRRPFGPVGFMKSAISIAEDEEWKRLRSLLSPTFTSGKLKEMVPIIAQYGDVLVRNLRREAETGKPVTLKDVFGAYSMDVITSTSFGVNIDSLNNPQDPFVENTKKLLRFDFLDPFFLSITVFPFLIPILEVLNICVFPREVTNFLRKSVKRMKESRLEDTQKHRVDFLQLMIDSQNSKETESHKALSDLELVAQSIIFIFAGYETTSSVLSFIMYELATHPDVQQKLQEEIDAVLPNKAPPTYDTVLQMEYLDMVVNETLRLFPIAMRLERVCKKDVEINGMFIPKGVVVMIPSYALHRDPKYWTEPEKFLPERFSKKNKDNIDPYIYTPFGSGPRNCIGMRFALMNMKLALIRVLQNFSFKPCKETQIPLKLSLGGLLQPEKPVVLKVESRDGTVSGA
Sequence of Mitogen-activated protein kinase 14 (Q16539 whole entry): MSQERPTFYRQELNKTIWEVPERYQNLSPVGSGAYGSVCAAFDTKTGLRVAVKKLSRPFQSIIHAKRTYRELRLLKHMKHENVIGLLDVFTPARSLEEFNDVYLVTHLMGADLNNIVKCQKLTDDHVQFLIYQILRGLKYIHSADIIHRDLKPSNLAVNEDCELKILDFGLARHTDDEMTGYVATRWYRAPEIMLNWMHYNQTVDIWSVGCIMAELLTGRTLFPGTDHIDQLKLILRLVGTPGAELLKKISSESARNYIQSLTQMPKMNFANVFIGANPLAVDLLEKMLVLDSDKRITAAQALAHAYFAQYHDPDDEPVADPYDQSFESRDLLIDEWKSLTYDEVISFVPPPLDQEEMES

SMILES: CN1CCN(Cc2c(Oc3ccc(NC(=O)c4cccn(-c5ccc(F)cc5)c4=O)cc3F)ccnc2N)CC1
IC50 [1]: 5.9 nM | IC50 [2]: 2800 nM

SMILES: CCOc1ccn(-c2ccc(F)cc2)c(=O)c1C(=O)Nc1ccc(Oc2ccnc(N)c2Cl)c(F)c1 [BMS-777607]
IC50 [3]: > 2000 nM | IC50 [4]: > 2000 nM | IC50 [5]: > 2000 nM | IC50 [6]: > 2000 nM | IC50 [7]: > 2000 nM | IC50 [8]: > 2000 nM | IC50 [9]: 550 nM | IC50 [10]: 190 nM | IC50 [11]: 290 nM | IC50 [12]: 180 nM | IC50 (Aurora kinase B): 78 nM | IC50 [13]: 14 nM | IC50 [14]: 1.8 nM | IC50 [15]: 4.3 nM | IC50 [1]: 3.9 nM | IC50 [2]: 100 nM | solubility [16]: 400 µg/mL (≈ 780 µM) | IC50 [17]: > 500 nM | IC50 (Ephrin type-A receptor 3): > 500 nM | IC50 [18]: > 500 nM | IC50 (NCI-H1993): 150 nM | IC50 [19]: 160 nM | IC50 (NCI-N87): > 10000 nM | IC50 [20]: 20 nM | Cmax (Mus musculus [21]): 17.6 µM | Tmax [22]: 0.5 h | half-life [23]: 4.5 h | clearance [24]: 4.4 mL/min/kg | Vd [25]: 1.2 L/kg | bioavailability [26]: 100% | Cmax (Rattus norvegicus): 8.7 µM | Tmax [27]: 1.7 h | half-life [28]: 4.8 h | clearance [29]: 12.1 mL/min/kg | Vd [30]: 1 L/kg | bioavailability [31]: 100% | Cmax (Canis familiaris): 29 µM | Tmax [32]: 2.3 h | half-life [33]: 4.9 h | clearance [34]: 0.82 mL/min/kg | Vd [35]: 0.2 L/kg | bioavailability [36]: 100% | fraction unbound [37]: < 0.01 | fraction unbound [38]: < 0.01 | fraction unbound [39]: < 0.01 | inhibition in vivo at 6.25 mg/kg [40]: 66% | inhibition in vivo at 25 mg/kg [41]: 95% | inhibition in vivo at 50 mg/kg [42]: 102% | Cmax [43]: 4.5 µM | AUC(0-t) at 24 h [44]: 37 µM·h | Cmax [45]: 43.7 µM | AUC(0-t) at 24 h [46]: 567 µM·h | Activity (Mus musculus [47]): Non-toxic | Activity (Mus musculus [48]): Non-toxic | Activity (Mus musculus [49]): Non-toxic | IC50 [50]: 1000 nM

SMILES: Nc1cc(Oc2ccc(NC(=O)c3cccn(-c4ccc(F)cc4)c3=O)cc2F)ccn1
IC50 [1]: 4.5 nM | IC50 [2]: 170 nM

Compounds with a lower IC50 [1], results first:

IC50 (Cytochrome P450 3A4): < 1000 nM | IC50 [1]: 1 nM
SMILES: C#Cc1c(Oc2ccc(NC(=O)c3cccn(-c4ccc(F)cc4)c3=O)cc2F)ccnc1N
IC50 [2]: 31 nM

IC50 [1]: 3.4 nM
SMILES: CC(C)c1c(Oc2ccc(NC(=O)c3cccn(-c4ccc(F)cc4)c3=O)cc2F)ccnc1N
IC50 [2]: 120 nM

IC50 [1]: 2.6 nM
SMILES: Nc1nccc(Oc2ccc(NC(=O)c3c(OCCO)ccn(-c4ccc(F)cc4)c3=O)cc2F)c1Cl
IC50 [2]: 250 nM
